Measurements: ChEMBL document CHEMBL1765010, “Reversible competitive α-ketoheterocycle inhibitors of fatty acid amide hydrolase containing additional conformational constraints in the acyl side chain: orally active, long-acting analgesics” (J Med Chem, 2011)
Activity calls are given as the source filed them. No cut-off for these calls is given here.

How the values were obtained:
Mus musculus [1] = assay: Inhibition of FAAH in C57Bl/6J mouse brain assessed as increase of arachidonic acid level at 30 mg/kg, ip after 1 hr relative to control; assay type: functional; conditions: route intraperitoneal
Method in brief: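 Male C57Bl/6J mice (<6 months, 20–28 g) dosed i.p. at 30 mg/kg in 18:1:1 saline:ethanol:emulphor emulsion; brains taken 1 h later. One mouse in the initial screen, 3 per group in the follow-up. Brain homogenized in CHCl3:MeOH:Tris pH 8.0 with deuterated lipid standards; organic extract quantified by reverse-phase C18 LC-ESI-MS/MS against vehicle controls.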

Mus musculus [2] = assay: Analgesic activity in C57BL/6 mouse chronic constriction injury model assessed as reversal of acetone-induced cold allodynia at 50 mg/kg, po measured up to 9 hrs; assay type: functional, organism-based; set-up: dose 50 mg/kg
Method in brief: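 Male C57BL/6 mice with sciatic nerve chronic constriction injury (two silk ligatures, isoflurane anesthesia), tested from 10 days post-surgery after 2 days of apparatus habituation. Single oral dose in PEG300 or vehicle. Blinded observer tested ipsilateral and contralateral paws at 1, 3, 6 and 9 h: von Frey up-down method (0.16–6.0 g filaments, 5 stimuli each) and acetone-induced cold response. n = 9–10; mean ± SEM.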

Mus musculus [3] = assay: Inhibition of FAAH in C57Bl/6J mouse brain assessed as increase of 2-arachidonoylglycerol level at 50 mg/kg, po; assay type: functional, organism-based; set-up: dose 50 mg/kg; conditions: TDE = time-dependent effect
Method in brief: (§1)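 Male C57Bl/6J mice (<6 months, 20–28 g) given a single oral dose as a PEG300 solution. Brains were homogenized in CHCl3:MeOH:Tris pH 8.0 containing deuterated internal standards. The organic extract was analysed by reverse-phase C18 LC–ESI triple-quadrupole MS for anandamide, PEA, OEA and 2-AG. Dose series (10, 25, 50 mg/kg) was sampled at 1 h; the 50 mg/kg time course ran to 9 h. Three mice per group in the i.p./p.o. comparison.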

[4] = molecular target: T1, Fatty-acid amide hydrolase 1 (Rattus norvegicus, UniProt P97612); assay: Inhibition of rat recombinant FAAH expressed in Escherichia coli assessed as [14C]-labeled oleamide to oleic acid conversion
T1 sequence (P97612 whole entry): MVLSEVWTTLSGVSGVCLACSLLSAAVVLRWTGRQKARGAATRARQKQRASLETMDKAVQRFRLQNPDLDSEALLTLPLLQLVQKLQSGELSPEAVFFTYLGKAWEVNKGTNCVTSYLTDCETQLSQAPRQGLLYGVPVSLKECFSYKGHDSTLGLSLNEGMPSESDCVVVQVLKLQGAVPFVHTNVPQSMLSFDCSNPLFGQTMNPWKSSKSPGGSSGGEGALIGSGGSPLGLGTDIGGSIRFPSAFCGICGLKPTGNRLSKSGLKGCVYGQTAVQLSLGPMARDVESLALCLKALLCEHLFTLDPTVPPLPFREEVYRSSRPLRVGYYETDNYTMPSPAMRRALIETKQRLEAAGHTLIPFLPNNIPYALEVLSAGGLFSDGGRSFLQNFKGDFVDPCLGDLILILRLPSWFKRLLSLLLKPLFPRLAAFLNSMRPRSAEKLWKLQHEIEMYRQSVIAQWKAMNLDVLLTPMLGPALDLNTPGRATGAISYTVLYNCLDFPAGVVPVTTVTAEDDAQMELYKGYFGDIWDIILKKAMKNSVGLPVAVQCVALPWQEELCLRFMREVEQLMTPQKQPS

Mus musculus [5] = assay: Inhibition of FAAH in C57Bl/6J mouse liver assessed as increase of anandamide level at 30 mg/kg, ip after 1 hr relative to control; assay type: functional; conditions: route intraperitoneal
Mus musculus [6] = assay: Inhibition of FAAH in C57Bl/6J mouse liver assessed as increase of 2-arachidonoylglycerol level at 30 mg/kg, ip after 1 hr relative to control; assay type: functional; conditions: route intraperitoneal
Mus musculus [7] = assay: Inhibition of FAAH in C57Bl/6J mouse liver assessed as increase of N-palmitoyl ethanolamine level at 30 mg/kg, ip after 1 hr relative to control; assay type: functional; conditions: route intraperitoneal
Mus musculus [8] = assay: Inhibition of FAAH in po dosed C57Bl/6J mouse brain assessed as increase of N-palmitoyl ethanolamine level after 1 hr relative to control; assay type: functional, organism-based; conditions: in the assay text read “anandamide” for “N-palmitoyl ethanolamine”; method in brief: as §1

Structure (SMILES): O=C(c1ncc(-c2ccccn2)o1)[C@H]1CCc2cc(Oc3ccccc3)ccc2C1
- fold change (FC) (Mus musculus [1]): 0.8
- Activity (Mus musculus [2]): Active
- Activity (Mus musculus [3]): tde
- Ki [4]: 4.4 nM
- fold change (FC) (Mus musculus [5]): 6
- fold change (FC) (Mus musculus [6]): 0.8
- fold change (FC) (Mus musculus [7]): 3.6
- Activity (Mus musculus [8]): Dose-dependent effect
